The entries come from a sample that favours hits as a whole.
Lung fibro prol: blocks proliferation of human lung fibroblasts; LL 47 human lung fibroblast viability, ATP luminescence; hits give low values; viability, % at 10 µM; 1.1% of 85,000 active; AID 719;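 active = viability at or below 50% in the single dose screen; inactive = viability above 50%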;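 note: compound exposure lasted 72 h before the ATP readout; 100% = median luminescence of untreated cell-only wells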
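Material: human LL 47 lung fibroblast cells; quantity: 1,150 cells/well; medium: IMEM plus 15% FBS; doses: 0.1% DMSO in all compound wells; timing: overnight attachment after seeding, then 72 h compound exposure at 37 °C; detection: CellTiter-Glo luminescence; measure: % viability of median cell-only signal; controls: cell-only wells, no compound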
HCT116 PTEN-null: PTEN-deleted cell growth suppression. AID 827. viability, % at 10 µM. HCT116 PTEN-null viability, CellTiter-Glo, 60 h; hits give low values. 1.2% of 140,000 active;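 active = viability at or below a set limit, 4 SD under the median of all tested compounds, cut at about 3.7% in these data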;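 note: PTEN knockout HCT116 line with beta catenin targeted HCT116 as companion control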
HUVEC prolif 384: human endothelial cell proliferation inhibition; HUVEC proliferation, CellTiter-Glo luminescence, 72 h; hits give low values; 1.1% of 86,000 active; viability, % at 10 µM (by protocol);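 active = viability at or below 30%; inactive = viability above 30%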;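 note: 100% = median luminescence of DMSO-only cell control wells on each plate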
bCat KO growth: beta-catenin-lacking colon tumor cell growth suppression; 1.5% of 140,000 active; AID 818; HCT116 beta-catenin knockout viability, CellTiter-Glo, 60 h; hits give low values; viability, % at 10 µM;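 active = viability at or under a set limit, the compound median less 4 SD, cut at about 6% in these data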;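 note: 0% = Hyamine 1622 control at 20 µM and 100% = untreated cell control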
H69AR growth 86K: blocks growth of human H69AR lung tumor cells | H69AR lung tumor viability, ATP luminescence, 72 h; hits give low values | viability, % at 10 µM | 6% of 85,000 active | AID 598;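 active = viability at or below 40%; inactive = viability above 40%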;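 note: multidrug resistant small cell line overexpressing MRP-1 efflux transporter; 100% = mean luminescence of untreated control wells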
Numbers without * were called inactive; . = not tested or not shown.

SMILES	Lung fibro prol	HCT116 PTEN-null	HUVEC prolif 384	bCat KO growth	H69AR growth 86K
Cc1cccc(C)c1N1CCN(c2ccc3nnc(C(F)(F)F)n3n2)CC1	90	38	13*	42	25*
O=C(CCC1CCCC1)N1CCC(N2CCCCCC2)CC1	.	90	.	85	.
CCOC(=O)N1CCC(Nc2ncnc3c2cnn3-c2ccccc2)CC1	99	92	93	93	28*
COc1cc(Nc2ccccc2Cl)c([N+](=O)[O-])nc1[N+](=O)[O-]	86	48	71	53	17*
O=C(N/N=C\c1ccc(Cl)s1)c1ccc(Cn2cccn2)o1	.	101	.	93	.
CC(C)(C)n1nnnc1C(c1cccs1)N(Cc1ccccc1)Cc1cccnc1 (configuration not stated)	86	61	87	63	53
Cc1cc2ncn(C(=O)N3CCC(C)CC3)c2cc1C	104	0.7*	107	0.6*	81
CCOC(=O)N1CCN(C(=O)c2ccc(Cl)c(S(=O)(=O)Nc3ccccc3)c2)CC1	104	91	95	94	32*
O=S1(=O)c2ccccc2N=NN1Cc1ccc(Cl)c(Cl)c1	8.7*	86	31	84	1.6*
O=C(/C=C/c1ccccc1F)c1ccoc1	.	8	.	5.3*	.
O=C(NCc1ccco1)c1cnn2c(C(F)(F)F)cc(-c3cccs3)nc12	86	69	92	80	7.1*
CCOc1nc(Nc2ccc(OC)c(Cl)c2)nc(OCC)n1	92	84	90	91	36*
O=C(CCN1C(=O)c2ccccc2C1=O)Oc1ccc2ccccc2c1	102	97	93	89	93
NC(=O)Nc1ccccc1C(=O)N1CCC(O)(c2ccc(Cl)cc2)CC1	.	92	.	98	.
COC(=O)COc1ccc(S(=O)(=O)N2CCc3ccccc3C2)cc1	25*	106	19*	98	109
Oc1c(Cl)cc(Cl)cc1C(C#Cc1ccccc1)N1CCOCC1 (configuration not stated)	.	9	.	11	.
CC(=O)NC(Cc1c[nH]c2ccccc12)C(=O)OCC(=O)Nc1cc(C)on1 (configuration not stated)	95	81	102	82	82
CCN(CC)S(=O)(=O)c1cc([N+](=O)[O-])ccc1NNC(=O)Nc1ccc(Cl)c(Cl)c1	43*	1.0*	41	1.4*	2.9*
Cc1cc2ncn(C(=O)c3ccc4c(c3)OCO4)c2cc1C	97	75	82	86	96
Cc1ccsc1/C=N/n1c(COc2ccccc2)n[nH]c1=S	.	83	.	99	.
COc1ccc(N2CCN(C(c3ccccc3)c3nnnn3Cc3ccc(F)cc3)CC2)cc1 (configuration not stated)	100	70	109	90	94
COC(=O)c1cc(=O)n(Cc2ccc(OC)c(OC)c2)c(=Nc2ccc(F)cc2)s1	12*	2.0*	17*	2.0*	1.9*
COc1ccccc1C(=O)Nc1sc2c(c1C(=O)NCc1ccco1)CCCC2	96	9	86	7	54
Cc1cnc(Nc2nc3ccccc3o2)nc1C(=O)Nc1cccc(C(F)(F)F)c1	44*	33	45	71	1.3*
Cc1ccc(CCSc2ccc(C(C)C)cc2)cn1	.	70	.	59	.
SMILES	Lung fibro prol	HCT116 PTEN-null	HUVEC prolif 384	bCat KO growth	H69AR growth 86K
c1ccc(CNc2nc3ccccc3[nH]2)cc1	96	73	86	78	78
O=C(NCCO)c1c(O)c2cccc3c2n(c1=O)CC3	97	99	91	88	.
COc1cc(S(=O)(=O)N2CCOCC2)ccc1NC(=O)COC(=O)c1ccccn1	92	101	99	111	94
O=C(COC(=O)c1ccc(CNS(=O)(=O)c2ccc(F)c(Cl)c2)cc1)NCC1CCCCC1	.	103	.	95	.
CCOC(=O)C1=C(CSc2nc3ccccc3s2)NC(=O)NC1c1ccc(OC)cc1 (configuration not stated)	.	21	.	5.7*	.
O=C1c2ccccc2-c2nnc(-c3ccccc3)cc21	.	13	.	15	.
CCCc1[nH]nc2c1C(c1cn[nH]c1-c1ccc(F)cc1)C(C#N)=C(N)O2 (configuration not stated)	75	61	74	69	32*
C=CCOc1c(CNc2nccs2)cccc1OCC	89	90	97	93	88
c1ccc(-c2nnc(-c3ccccn3)nc2NC2CCCCC2)cc1	19*	7	18*	4.0*	37*
CCOc1cccc(C(=O)Nc2ccc3oc(Cc4ccc(Cl)cc4)nc3c2)c1	85	45	73	34	24*
Cc1ccc2c(n1)sc1c(-c3ccc(Br)cc3)c(C#N)c(N)nc12	.	3.2*	.	9	.
Nc1nc(N2CCCCC2)nc(N2CCCCC2)n1	95	97	97	91	98
O=C(NCC1CC1)[C@@H]1C[C@H]1[C@@H](NP(=O)(c1ccccc1)c1ccccc1)c1ccccc1	.	0.1*	.	0.2*	.
COC(=O)c1sccc1NC(=S)N1CCN(c2ccccc2F)CC1	.	100	.	92	.
Cc1cc(-c2nsc(=O)o2)c(S(C)(=O)=O)s1	.	113	100	103	86
O=C(Nc1ccc(F)cc1)c1nsc(Cl)c1Cl	100	81	87	84	37*
O=C(NCCc1c[nH]c2ccccc12)c1ccc([N+](=O)[O-])cc1	.	97	.	88	.
O=C(c1c(Cl)nc2sccn12)N1CCN(c2cccc(Cl)c2)CC1	59	14	54	14	19*
O=C(CSCc1ccccc1Cl)Nc1c[nH]c(=O)[nH]c1=O	.	98	.	96	.
Oc1ccc(Br)cc1-c1cc(-c2ccccc2F)[nH]n1	80	39	82	39	56
O=C(NC(c1ccccc1)c1c(O)ccc2ccccc12)c1ccccc1Cl (configuration not stated)	.	87	.	82	.
COc1cccc2sc(Nc3nc(-c4ccccn4)cs3)nc12	.	2.6*	.	4.3*	.
N#Cc1ccc(NC(=O)Nc2ccc(Cl)cc2)cc1	39*	3.4*	35	4.0*	7.1*
Cc1nn(C)c(Oc2ccc(Cl)cc2)c1C(=O)Nc1ccc(F)cc1F	.	94	.	98	.
Cc1c(C(=O)Nc2ccc(F)cc2)oc2ccc(S(=O)(=O)N3CC(C)CC(C)C3)cc12 (configuration not stated)	61	9	51	2.1*	12*
COc1ccc(/C=C/C(=O)c2cc(F)ccc2OC(=O)c2ccc(OC)c(OC)c2)cc1OC	.	3.3*	.	2.9*	.
COc1ccc(N2CCN(C(c3cc(OC)ccc3OC)c3nnnn3CC3CCCO3)CC2)cc1 (configuration not stated)	97	0.7*	93	0.9*	93
O=[N+]([O-])c1ccc(Sc2nc3ccccc3o2)c([N+](=O)[O-])c1	0.9*	1.4*	2.6*	1.9*	0.2*

Screening results from PubChem.
